From ChEMBL document CHEMBL1133575 (J Med Chem, 2000) come the findings set out here.

In experiment [1] the target is Sodium-dependent dopamine transporter (Homo sapiens, UniProt Q01959). As to the kind of experiment: Binding Affinity to cocaine site of dopamine transporter in caudate nuclei which was homogenized and incubated with [3H]mazindol.
In experiment [2] the target is T1, Sodium-dependent dopamine transporter (Rattus norvegicus, UniProt P23977). As to the kind of experiment: Inhibition of [3H]DA Uptake at dopamine transporter in rat cortex was measured by liquid scintillation spectrometry. In kind it is tissue-based.
T1 sequence (P23977 whole entry): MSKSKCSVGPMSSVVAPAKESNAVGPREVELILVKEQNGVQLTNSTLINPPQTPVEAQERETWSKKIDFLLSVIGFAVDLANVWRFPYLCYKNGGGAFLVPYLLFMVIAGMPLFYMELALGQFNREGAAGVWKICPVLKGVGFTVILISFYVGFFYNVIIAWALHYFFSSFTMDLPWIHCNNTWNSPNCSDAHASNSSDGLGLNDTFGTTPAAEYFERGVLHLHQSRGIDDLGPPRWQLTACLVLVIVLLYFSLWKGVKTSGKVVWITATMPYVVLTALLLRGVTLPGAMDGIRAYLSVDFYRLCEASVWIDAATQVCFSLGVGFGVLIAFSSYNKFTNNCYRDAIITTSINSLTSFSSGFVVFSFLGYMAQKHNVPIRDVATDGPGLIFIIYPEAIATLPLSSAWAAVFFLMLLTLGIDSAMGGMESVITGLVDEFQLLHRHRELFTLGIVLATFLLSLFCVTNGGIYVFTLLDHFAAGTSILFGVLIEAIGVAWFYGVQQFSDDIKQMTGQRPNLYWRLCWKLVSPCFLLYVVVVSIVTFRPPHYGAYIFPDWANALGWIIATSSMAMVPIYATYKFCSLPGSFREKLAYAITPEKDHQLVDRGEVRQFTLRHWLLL
Experiment [3] has as its target Norepinephrine transporter (Rattus norvegicus, UniProt Q9WTR4). As to the kind of experiment: Compound was tested for Inhibition of [3H]NE Uptake in rat parietal/occipital cortex. The method in brief:
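[3H]NE uptake used rat parietal/occipital cortex synaptosomes in modified KRH buffer. Drug was preincubated for 30 min at 37 °C, then radiolabel was added for 5 min. Uptake was stopped with cold sodium-free buffer, filtered and counted by liquid scintillation. Specific uptake was defined with 1 uM desipramine.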

The target of experiment [4] is Sodium-dependent serotonin transporter (Rattus norvegicus, UniProt P31652). As to the kind of experiment: Compound was tested for Inhibition of [3H]5-HT Uptake in rat mid brain. In kind it is tissue-based. The method in brief:
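[3H]5-HT uptake used rat midbrain synaptosomes in modified KRH buffer. Drug was preincubated for 30 min at 37 °C, then tritiated substrate was added for 5 min. Uptake was stopped in cold sodium-free buffer, filtered and counted by scintillation. Specific uptake was defined with 10 uM fluoxetine.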

For experiment [5], the target named is T1, Sodium-dependent dopamine transporter. As to the kind of experiment: Inhibition of [3H]DA Uptake at Dopamine transporter in rat cortex was measured by liquid scintillation spectrometry. In kind it is tissue-based.
Experiment [6] has the same target. As to the kind of experiment: Binding Affinity to cocaine site of Dopamine transporter in caudate nuclei which was homogenized and incubated with [3H]mazindol. The method in brief:
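Rat striatal membranes, washed in KRH buffer (pH 7.4, with 0.01 mM nialamide) and frozen at −80 °C, thawed at 75–125 ug protein/mL. Incubated with [3H]mazindol plus competitor for 60 min at 4 °C. […] Separated by GF/C filtration and counted by scintillation. IC50 fitted with LIGAND.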

Chain of Sodium-dependent dopamine transporter (Homo sapiens, UniProt Q01959) (Q01959 whole entry): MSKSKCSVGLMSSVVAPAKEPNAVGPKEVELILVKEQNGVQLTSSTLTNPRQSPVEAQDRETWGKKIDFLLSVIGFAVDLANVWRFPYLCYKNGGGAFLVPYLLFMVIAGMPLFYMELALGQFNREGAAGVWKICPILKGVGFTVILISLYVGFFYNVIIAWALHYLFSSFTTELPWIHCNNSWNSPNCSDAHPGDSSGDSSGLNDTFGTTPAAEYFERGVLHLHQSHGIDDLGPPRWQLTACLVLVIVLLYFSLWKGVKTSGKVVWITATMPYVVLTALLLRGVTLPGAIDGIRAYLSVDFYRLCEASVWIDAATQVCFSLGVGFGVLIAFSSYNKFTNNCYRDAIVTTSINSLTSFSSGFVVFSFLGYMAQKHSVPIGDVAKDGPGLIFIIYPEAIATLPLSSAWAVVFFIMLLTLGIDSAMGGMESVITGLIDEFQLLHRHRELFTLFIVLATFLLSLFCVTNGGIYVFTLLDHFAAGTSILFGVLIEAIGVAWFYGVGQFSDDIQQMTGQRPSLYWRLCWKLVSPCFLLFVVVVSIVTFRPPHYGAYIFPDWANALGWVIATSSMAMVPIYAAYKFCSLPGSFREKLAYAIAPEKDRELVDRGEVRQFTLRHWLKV
Chain of Norepinephrine transporter (Q9WTR4 whole entry): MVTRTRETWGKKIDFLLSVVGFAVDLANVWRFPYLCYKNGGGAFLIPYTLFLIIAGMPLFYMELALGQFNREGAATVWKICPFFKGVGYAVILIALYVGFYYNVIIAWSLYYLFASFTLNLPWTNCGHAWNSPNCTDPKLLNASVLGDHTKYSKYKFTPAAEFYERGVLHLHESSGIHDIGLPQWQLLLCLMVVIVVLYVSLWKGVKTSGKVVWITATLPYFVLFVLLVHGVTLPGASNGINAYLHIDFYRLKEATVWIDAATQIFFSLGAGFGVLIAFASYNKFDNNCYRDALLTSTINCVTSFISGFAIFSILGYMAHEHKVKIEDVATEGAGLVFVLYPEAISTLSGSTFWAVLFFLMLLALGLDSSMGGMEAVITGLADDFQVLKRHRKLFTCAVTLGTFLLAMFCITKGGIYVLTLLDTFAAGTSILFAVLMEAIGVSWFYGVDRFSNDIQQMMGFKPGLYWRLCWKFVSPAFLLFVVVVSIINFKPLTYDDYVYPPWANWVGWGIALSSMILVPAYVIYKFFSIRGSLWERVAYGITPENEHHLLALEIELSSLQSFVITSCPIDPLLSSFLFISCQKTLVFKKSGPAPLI
Chain of Sodium-dependent serotonin transporter (P31652 whole entry): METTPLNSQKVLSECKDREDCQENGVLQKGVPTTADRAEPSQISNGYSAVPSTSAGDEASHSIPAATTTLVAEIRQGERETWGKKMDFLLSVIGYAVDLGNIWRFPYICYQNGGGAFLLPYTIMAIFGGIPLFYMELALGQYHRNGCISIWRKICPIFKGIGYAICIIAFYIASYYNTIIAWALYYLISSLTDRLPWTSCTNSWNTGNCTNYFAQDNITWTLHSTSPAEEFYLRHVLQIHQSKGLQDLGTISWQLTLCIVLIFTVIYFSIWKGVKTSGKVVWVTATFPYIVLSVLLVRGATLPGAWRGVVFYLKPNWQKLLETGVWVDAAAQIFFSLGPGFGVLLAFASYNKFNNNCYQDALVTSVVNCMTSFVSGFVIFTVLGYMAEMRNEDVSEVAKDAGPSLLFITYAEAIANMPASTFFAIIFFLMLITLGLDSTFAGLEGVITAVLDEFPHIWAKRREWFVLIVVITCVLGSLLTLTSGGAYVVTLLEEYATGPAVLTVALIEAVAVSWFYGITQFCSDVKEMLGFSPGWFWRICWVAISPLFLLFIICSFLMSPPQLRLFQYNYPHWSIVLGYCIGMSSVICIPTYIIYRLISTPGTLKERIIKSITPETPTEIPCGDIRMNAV

As to `CN1CCC(O)(c2ccc(Cl)c(Cl)c2)C(C(=O)c2ccc(Cl)c(Cl)c2)C1` (stereo not given), the Ki in experiment [1] came to 0.0109 µM; in experiment [2] it was 0.051 µM; in experiment [3], 0.177 µM; in experiment [4], 2.38 µM.
As to `Cc1ccc([C@H](O)C2CN(C)CCC2(O)c2ccc(C)cc2)cc1` (stereo not given in full), the Ki in experiment [1] turned out to be 10.7 µM; in experiment [2], 15.8 µM.
As to `CN1CCC(O)(c2ccc(Cl)cc2Cl)C([C@@H](O)c2ccc(Cl)cc2Cl)C1` (stereo not given in full), the Ki in experiment [1] was determined as 4.35 µM; in experiment [2] it was 7.52 µM.
For the molecule `CN1CCC(O)(c2ccccc2)C(C(=O)c2ccccc2)C1` (stereo not given), the Ki in experiment [5] worked out at 2.59 µM; in experiment [6], 4.42 µM.
As for `CN1CCC(O)(c2ccc(F)cc2)C(C(=O)c2ccc(F)cc2)C1` (stereo not given) [FLAZALONE], the results for the Ki in experiment [1] and in experiment [2] were 5.7 µM and 4.2 µM, respectively.
On to `CN1CCC(O)(c2ccc(Cl)c(Cl)c2)C([C@@H](O)c2ccc(Cl)c(Cl)c2)C1` (stereo not given in full), for which the Ki amounted to 4.14 µM in experiment [1] and 4.22 µM in experiment [2].
As to `Cc1ccc(C(=O)C2CN(C)CCC2(O)c2ccc(C)cc2)cc1` (stereo not given), the Ki was 0.36 µM in experiment [5], 3.86 µM in experiment [3], 1.63 µM in experiment [4] and 0.492 µM in experiment [6].
The molecule `CN1CCC(O)(c2ccc(Cl)cc2Cl)C(C(=O)c2ccc(Cl)cc2Cl)C1` (stereo not given) registered a Ki in experiment [2] of 5.85 µM.
`Cc1ccc(C2OC(=O)OC3(c4ccc(C)cc4)CCN(C)CC23)cc1` (stereo not given) had a Ki in experiment [2] of 9.48 µM.
